The target in assay [1] is T1, Alpha-1A adrenergic receptor (Bos taurus, UniProt P18130).
T1 sequence (P18130 whole entry): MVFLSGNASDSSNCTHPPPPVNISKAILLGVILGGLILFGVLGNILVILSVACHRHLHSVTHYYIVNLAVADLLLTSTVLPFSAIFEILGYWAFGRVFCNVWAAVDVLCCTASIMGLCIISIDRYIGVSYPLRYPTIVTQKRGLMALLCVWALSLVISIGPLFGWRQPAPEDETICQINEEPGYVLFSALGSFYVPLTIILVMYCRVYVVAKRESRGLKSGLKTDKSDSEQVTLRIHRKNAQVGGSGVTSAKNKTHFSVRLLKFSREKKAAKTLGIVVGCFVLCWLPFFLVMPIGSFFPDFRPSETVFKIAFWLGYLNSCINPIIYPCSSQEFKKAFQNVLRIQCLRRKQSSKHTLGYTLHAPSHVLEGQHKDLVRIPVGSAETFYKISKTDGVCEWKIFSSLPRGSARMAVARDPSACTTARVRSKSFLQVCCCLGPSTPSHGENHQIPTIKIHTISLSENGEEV
Briefly: Binding affinity towards Alpha-1 adrenergic receptor of calf brain cortex using [3H]prazosin. The method in brief:
(§1)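 Membranes from fresh calf brain cortex. Nonspecific binding defined with 10 μM phentolamine for α1 ([3H]prazosin) and with 1 μM unlabeled clonidine for α2 ([3H]clonidine). IC50 converted to KD (Cheng–Prusoff), given as pKD.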

The next assay addresses D(1A) dopamine receptor (Bos taurus, UniProt Q95136). As to the kind of experiment: Binding affinity towards Dopamine receptor D1 of calf striatal tissue using [3H]SCH-23390. In outline: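 Calf striatal membranes, [3H]SCH-23390. Nonspecific binding defined with 1 μM unlabeled SCH-23390. IC50 from displacement curves converted via Cheng–Prusoff to KD, expressed as pKD.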

Assay [2] has as its target T2, Alpha-2A adrenergic receptor (Bos taurus, UniProt Q28838).
T2 sequence (Q28838 whole entry): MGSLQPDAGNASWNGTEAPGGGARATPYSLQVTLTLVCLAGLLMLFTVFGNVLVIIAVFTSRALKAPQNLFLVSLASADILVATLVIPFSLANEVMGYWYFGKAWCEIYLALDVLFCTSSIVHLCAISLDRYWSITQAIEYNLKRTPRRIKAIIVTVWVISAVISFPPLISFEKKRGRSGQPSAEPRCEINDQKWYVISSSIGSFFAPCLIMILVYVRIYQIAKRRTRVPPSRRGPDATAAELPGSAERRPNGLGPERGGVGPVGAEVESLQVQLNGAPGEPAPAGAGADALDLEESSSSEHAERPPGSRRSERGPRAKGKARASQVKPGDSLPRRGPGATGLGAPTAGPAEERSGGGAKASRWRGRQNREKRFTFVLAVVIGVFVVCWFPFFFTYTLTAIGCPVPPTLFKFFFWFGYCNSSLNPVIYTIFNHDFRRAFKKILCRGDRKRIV
As to the kind of experiment: Binding affinity towards Alpha-2 adrenergic receptor of calf brain cortex using [3H]clonidine. The method in brief:
as §1

Assay [3] concerns the target 5-hydroxytryptamine 2A receptor. As to the kind of experiment: Binding affinity towards 5-hydroxytryptamine 2A receptor in rat cortex preparations using [3H]ketanserin. In outline:
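5-HT2 sites: rat cortex for 2A ([3H]ketanserin), porcine choroid plexus for 2C ([3H]mesulergine). Nonspecific binding defined with 10 μM mianserin. Displacement-curve IC50 converted to KD via Cheng–Prusoff; expressed as pKD.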

The target of a further assay is D(2) dopamine receptor (Bos taurus, UniProt P20288). Briefly: Binding affinity towards Dopamine receptor D2 of calf striatal tissue using [3H]spiperone. In outline: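 Calf striatal membranes, [3H]spiperone. Cinanserin (0.5 μM) masked 5-HT2A sites; nonspecific binding defined with haloperidol (5 μM). Displacement IC50 converted to KD (Cheng–Prusoff), reported as pKD.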
D(2) dopamine receptor, sequence (P20288 whole entry): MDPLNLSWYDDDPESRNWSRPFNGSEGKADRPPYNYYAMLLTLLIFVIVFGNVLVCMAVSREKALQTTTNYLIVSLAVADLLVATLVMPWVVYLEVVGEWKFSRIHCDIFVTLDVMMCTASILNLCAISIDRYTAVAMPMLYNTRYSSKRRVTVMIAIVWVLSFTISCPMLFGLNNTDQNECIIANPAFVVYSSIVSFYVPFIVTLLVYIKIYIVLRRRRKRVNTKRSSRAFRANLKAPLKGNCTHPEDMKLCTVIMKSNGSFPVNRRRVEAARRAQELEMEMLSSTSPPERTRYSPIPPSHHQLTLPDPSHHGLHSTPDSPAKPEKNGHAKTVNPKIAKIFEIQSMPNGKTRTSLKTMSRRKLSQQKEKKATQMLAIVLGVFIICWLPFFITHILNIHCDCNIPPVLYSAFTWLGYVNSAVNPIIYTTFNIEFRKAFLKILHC

pKd: −log10 of the molar value. Where a name gives a salt, the structure may show the parent alone. A value given as a limit tells only on which side of the number the result lay.

By pKd is commonly meant the negative decadic logarithm of the Kd, by convention in mol/L.

D(1A) dopamine receptor, sequence (Q95136 whole entry): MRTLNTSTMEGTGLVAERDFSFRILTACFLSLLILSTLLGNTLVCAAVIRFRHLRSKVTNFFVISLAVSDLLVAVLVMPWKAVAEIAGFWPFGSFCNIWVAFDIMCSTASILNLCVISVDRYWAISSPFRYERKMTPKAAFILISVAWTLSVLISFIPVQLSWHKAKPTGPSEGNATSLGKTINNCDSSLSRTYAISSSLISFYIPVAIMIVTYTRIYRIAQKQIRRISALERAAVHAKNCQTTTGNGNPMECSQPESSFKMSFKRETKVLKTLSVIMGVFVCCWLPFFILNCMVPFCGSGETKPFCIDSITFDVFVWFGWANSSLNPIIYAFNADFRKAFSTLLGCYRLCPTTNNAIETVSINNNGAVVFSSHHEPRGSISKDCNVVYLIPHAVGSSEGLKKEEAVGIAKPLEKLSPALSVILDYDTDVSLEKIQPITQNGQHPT

Take `CN1CC[C@@H]2CN3CCc4cccc(c43)[C@@H]2C1` [SDZ SER 082 FUMARATE]: the pKd in assay [1] is 6.00; at D(1A) dopamine receptor, greater than 5.00; in assay [2], 6.00; in assay [3], 6.20; at D(2) dopamine receptor, greater than 5.00.

These data come from BindingDB's records for doi:10.1021/jm00001a007 (Sandoz Pharma, 1995).
